Counter-ions that a name gives are not always drawn.
Columns and labels:
[1] = target: T1, aerobactin synthetase IucA (Klebsiella pneumoniae, UniProt A0A1A9TA96); format: biochemical, hypervirulent K. pneumoniae hvKP1; details: for inhibition of IucA in pilot screen and follow-up: pilot screen of 4,400 bioactives, enzyme-initiated protocol; for effect of increasing IucA concentration on apparent potency: 20, 200, or 2,000 nM IucA; for effect of increasing IucA concentration on apparent potency / effect of 1 h pre-incubation with IucA on apparent potency: MG assay; for effect of 1 h pre-incubation with IucA on apparent potency: compared to reactions without pre-incubation
[2] = test system: IucA; test: Fluorescence-based thermal shift assay; format: binding, hypervirulent K. pneumoniae hvKP1; details: substrates ATP (1.5 mM) and citrate (1.5 mM)
Summary of the method: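 Purified IucA (10 μg per sample) with 5× SYPRO Orange, in the more concentrated buffer used for substrate runs: 50 mM HEPES, 150 mM NaCl, 0.2 mM TCEP, pH 7.5. ATP and citrate were each at 1.5 mM. Samples were heated from 25 to 99 °C over 45 min in a real-time PCR instrument, reading fluorescence (ex 545/em 568 nm) every 0.5 °C. TM was taken as the maximum of the first derivative of the melt curve.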

[3] = test system: IucA; details: read-out: KM for IucA; cited from earlier work
[4] = ref PubChem database; cited from earlier work
[5] = target: T1, aerobactin synthetase IucA; test: Orthogonal luminescence; format: biochemical, hypervirulent K. pneumoniae hvKP1; details: 30 min pre-incubation, substrate-initiated
[6] = test system: bacterial IspE kinase; details: cited from earlier work
[7] = test system: human RAD51 recombinase; details: cited from earlier work
[8] = test system: RecA; details: cited from earlier work

With `O=C(O)c1cc[c]([Hg][Cl])cc1` [4-chloromercuribenzoic acid, reference compound] the “inhibition of IucA in pilot screen and follow-up” value (shortened to “inhibition of IucA”) [1] was “identified in the initial screen”.

For `Nc1ncnc2c1ncn2[C@@H]1O[C@H](COP(=O)(O)OP(=O)([O-])OP(=O)([O-])O)[C@@H](O)[C@H]1O.[Na+].[Na+]` [ATP, adenosine triphosphate disodium salt hydrate], the “shift in the melting temperature (TM) of IucA” value [2] is listed as “+2–5 °C” and the Km [3] is listed as 130 ± 30 µM.

In the case of `CC1=NN(c2nc(-c3ccc(Cl)cc3)cs2)C(=O)/C1=C\c1ccc2c(c1)OCO2` [CB02], the “effect of increasing IucA concentration on apparent potency” value [1] is reported as “apparent potency was reduced”, the “effect of 1 h pre-incubation with IucA on apparent potency” value [1] is reported as “increased apparent potency” and the “dose-dependent activity, primary substrate-initiated MG assay” value ([1]; purchased compounds, substrate-initiated protocol) is reported as “highest potency”. For the same compound, the “reported active in unique PubChem bioassays” value [4] was 2 out of 8 and the “dose-dependent activity, secondary luminescence assay” value [5] was “most potent dose-dependent activity”.

In the case of `COc1ccc(-n2c(-c3cccnc3)nc3ccccc3c2=O)cc1` [CB04], the “inhibition of IspE kinase” value [6] is given as “potent inhibitors”.

For `O=c1c2ccccc2nc(-c2cccnc2)n1-c1ccc(Br)cc1` [CB05], the “inhibition of IspE kinase” value [6] is given as “potent inhibitors”.

For `O=c1c2ccccc2nc(/C=C/c2cccnc2)n1Cc1ccccc1` [CB06], the “effect of increasing IucA concentration on apparent potency” value [1] is given as “apparent potency was reduced”, the “effect of 1 h pre-incubation with IucA on apparent potency” value [1] is given as “increased apparent potency” and the “inhibition of human RAD51 recombinase” value [7] is given as “inhibitor”. The “inhibition of E. coli RecA” value [8] was “did not inhibit”.

For `O=c1c2ccccc2[se]n1-c1ccccc1` [Ebselen, reference compound], the “inhibition of IucA” value [1] was “identified as an inhibitor”.

With `O=C([O-])c1ccccc1-c1c2cc(Br)c(=O)cc-2oc2[c]([Hg+])c([O-])c(Br)cc12.[Na+].[Na+].[OH-]` [Merbromin, reference compound] the “inhibition of IucA” value [1] was “identified in the initial screen”.

For `O=C(O)CC(O)(CC(=O)O)C(=O)O` [citrate, sodium citrate tribasic dihydrate], the Km [3] is listed as 180 ± 30 µM.

With `CC(=O)[O][Hg][c]1ccccc1` [phenylmercuric acetate, reference compound] the “inhibition of IucA” value [1] was “identified in the initial screen”.

In the case of `C[CH2][Hg][S]c1ccccc1C(=O)[O-].[Na+]` [thiomersal, reference compound], the “inhibition of IucA” value [1] is reported as “identified in the initial screen”.

From article PMC6246805 (SLAS discovery : advancing life sciences R & D, 2018)
